What all share (type): functional
In assay [1] the test system is Escherichia coli. Kind of assay: Inhibitory concentration required to displace dansyl-PMBN (0.55 uM) from maximal specific binding to Escherichia coli LPS. Put shortly: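 Fluorescence displacement assay. E. coli LPS (3 µg/mL, ~2 × 10^-7 M) in 5 mM HEPES pH 7.2 was pre-equilibrated with dansyl-PMBN (0.55 µM). Peptide was added stepwise at 5-min intervals from 1 × 10^-5 to 1 × 10^-3 M stocks. Fluorescence read at excitation 340 nm and emission 485 nm after each addition. Percent inhibition was plotted against concentration to give maximal and 50% displacement. 2-3 repeats.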

For assay [2], the system named is Escherichia coli. Kind of assay: Relative sensitizing activity against Escherichia coli was determined as a percent of pPMBN (50 ug/mL) as a control. The gist of the method: (§1)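 Clinical isolates at 1 × 10^5 CFU per well, in ISB with a 2-fold serial dilution (1000-0.5 µg/mL) of novobiocin. Peptide added at 50 µg/mL final. Incubated 20 h at 37 °C and read by visible growth. Sensitizing activity is the fold drop in novobiocin MIC with versus without peptide, expressed as percent of that given by 50 µg/mL pPMBN.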

The subject of assay [3] is Escherichia coli. Kind of assay: Antimicrobial activity against Escherichia coli (Escherichia coli). The gist of the method: (§2)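 Clinical isolates grown on nutrient agar and kept at 4 °C. Overnight culture in isotonic sensitest broth (ISB) adjusted to 1 × 10^5 CFU/mL and inoculated into wells holding a 2-fold serial dilution (1000-0.5 µg/mL) of test agent in ISB. Incubated 20 h at 37 °C. MIC is the lowest concentration with no visible growth. 4-8 separate tests, varying by no more than one dilution.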

Assay [4] has as its system Klebsiella pneumoniae. Kind of assay: Relative sensitizing activity against Klebsiella pneumoniae was determined as a percent of pPMBN (50 ug/mL) as a control. Put shortly:
as §1

Assay [5] concerns Klebsiella pneumoniae. Kind of assay: Antimicrobial activity against Klebsiella pneumoniae (Klebsiella pneumoniae). Put shortly: as §2
Assay [6] has as its system Pseudomonas aeruginosa. Kind of assay: Minimal inhibitory concentration of compound required against Pseudomonas aeruginosa was evaluated. Put shortly:
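P. aeruginosa clinical isolate kept on nutrient agar at 4 °C. Overnight culture in isotonic sensitest broth adjusted to 1 × 10^5 CFU/mL and added to serial 2-fold dilutions (1000-0.5 µg/mL) of test agent in the same broth. MIC is the lowest concentration with no visible growth after 20 h at 37 °C. 4-8 separate tests, varying by no more than one dilution.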

For assay [7], the system named is Klebsiella pneumoniae. Kind of assay: Minimal inhibitory concentration of compound required against Klebsiella pneumoniae was evaluated; Inactive. The gist of the method:
as §2

Assay [8] has as its system Escherichia coli. Kind of assay: Minimal inhibitory concentration of compound required against Escherichia coli was evaluated; Inactive. Put shortly: as §2

Converted amounts (≈) assume the structure as drawn.

The term IC50 denotes the concentration at which inhibition is half-maximal. Low readings indicate inhibition by little substance, high ones a need for much substance. The MIC is the lowest concentration found to suppress growth.

The compound `CC(C)C[C@@H]1NC(=O)[C@@H](Cc2ccccc2)NC(=O)[C@H](CCN)NC(=O)[C@@H](NC(=O)[C@H](CCN)NC(=O)[C@@H](N)[C@@H](C)O)CCCCNC(=O)[C@H]([C@@H](C)O)NC(=O)[C@H](CCN)NC(=O)[C@H](CCN)NC1=O` [listing 1 of 2 here] showed an IC50 in assay [1] (Escherichia coli) of 8 µM.

`CC(C)C[C@@H]1NC(=O)[C@@H](Cc2ccccc2)NC(=O)[C@@H](NC(=O)[C@H](CCN)NC(=O)[C@H](CCN)NC(=O)[C@@H](N)[C@@H](C)O)CCNC(=O)[C@H]([C@@H](C)O)NC(=O)[C@H](CCN)NC(=O)[C@H](CCN)NC1=O` showed an IC50 in assay [1] (Escherichia coli) of 15 µM.

On to `CO[C@@H]1[C@@H](OC(N)=O)[C@@H](O)[C@H](Oc2ccc3c(O)c(NC(=O)c4ccc(O)c(CC=C(C)C)c4)c(=O)oc3c2C)OC1(C)C` [NOVOBIOCIN], for which the MIC in assay [2] stood at 125 mg/L; in assay [3], 125 mg/L (≈ 204 µM); in assay [4], 62 mg/L; in assay [5] it was 250 mg/L (≈ 408 µM).

`CC(C)C[C@@H]1NC(=O)[C@@H](Cc2ccccc2)NC(=O)[C@H](CCN)NC(=O)[C@@H](NC(=O)[C@H](CCN)NC(=O)[C@@H](N)[C@@H](C)O)CCNC(=O)[C@H]([C@@H](C)O)NC(=O)[C@H](CCCCN)NC(=O)[C@H](CCCCN)NC1=O`: the IC50 in assay [1] (Escherichia coli) amounted to 12 µM. That is a double-digit micromolar value.

Regarding `CC(C)C[C@@H]1NC(=O)[C@@H](Cc2ccccc2)NC(=O)[C@H](CCN=C(N)N)NC(=O)[C@@H](NC(=O)[C@H](CCN=C(N)N)NC(=O)[C@@H](N)[C@@H](C)O)CCNC(=O)[C@H]([C@@H](C)O)NC(=O)[C@H](CCN=C(N)N)NC(=O)[C@H](CCN=C(N)N)NC1=O`, the IC50 in assay [1] (Escherichia coli) was determined as 3.8 µM.

Regarding `CC(C)C[C@@H]1NC(=O)[C@@H](Cc2ccccc2)NC(=O)[C@H](CCCCN)NC(=O)[C@@H](NC(=O)[C@H](CCCCN)NC(=O)[C@@H](N)[C@@H](C)O)CCCCNC(=O)[C@H]([C@@H](C)O)NC(=O)[C@H](CCCCN)NC(=O)[C@H](CCCCN)NC1=O`, the IC50 in assay [1] (Escherichia coli) stood at 35 µM.

POLYMYXIN B came in with an IC50 in assay [1] of 0.5 µM.

Compound `CC(C)C[C@@H]1NC(=O)[C@@H](Cc2ccccc2)NC(=O)[C@H](CCCN)NC(=O)[C@@H](NC(=O)[C@H](CCCN)NC(=O)[C@@H](N)[C@@H](C)O)CCCNC(=O)[C@H]([C@@H](C)O)NC(=O)[C@H](CCCN)NC(=O)[C@H](CCCN)NC1=O` returned an IC50 in assay [1] (Escherichia coli) of 25 µM. This counts as double-digit micromolar.

Regarding `CC(C)C[C@@H]1NC(=O)[C@@H](Cc2ccccc2)NC(=O)[C@H](CN)NC(=O)[C@@H](NC(=O)[C@H](CN)NC(=O)[C@@H](N)[C@@H](C)O)CNC(=O)[C@H]([C@@H](C)O)NC(=O)[C@H](CN)NC(=O)[C@H](CN)NC1=O` [listing 1 of 2 here], in assay [1] (Escherichia coli), the IC50 worked out at 30 µM.

Consider `CC(C)C[C@@H]1NC(=O)[C@@H](Cc2ccccc2)NC(=O)[C@H](CCCCN)NC(=O)[C@@H](NC(=O)[C@H](CCCCN)NC(=O)[C@@H](N)[C@@H](C)O)CCNC(=O)[C@H]([C@@H](C)O)NC(=O)[C@H](CCN)NC(=O)[C@H](CCN)NC1=O`, for which, in assay [1] (Escherichia coli), the half-inhibitory concentration (IC50) came out at 14 µM.

With `CC(C)C[C@@H]1NC(=O)[C@@H](Cc2ccccc2)NC(=O)[C@H](CCN)NC(=O)[C@@H](NC(=O)[C@H](CCN)NC(=O)[C@@H](N)[C@@H](C)O)CCNC(=O)[C@H]([C@@H](C)O)NC(=O)[C@H](CCN)NC(=O)[C@H](CCN)NC1=O` (stereo in doubt; form 2), in assay [1], the IC50 amounted to 3 µM.

For `CC(C)C[C@@H]1NC(=O)[C@@H](Cc2ccccc2)NC(=O)[C@H](CCN)NC(=O)[C@H](CCN)NC(=O)[C@@H](NC(=O)[C@@H](N)[C@@H](C)O)CCNC(=O)[C@H]([C@@H](C)O)NC(=O)[C@H](CCN)NC(=O)[C@H](CCN)NC1=O`, the half-inhibitory concentration (IC50) in assay [1] (Escherichia coli) is 8 µM. This lies in the single-digit micromolar range.

`CC(C)C[C@@H]1NC(=O)[C@@H](Cc2ccccc2)NC(=O)[C@H](CCN)NC(=O)[C@@H](NC(=O)[C@H](CCN)NC(=O)[C@@H](N)[C@@H](C)O)CCCCNC(=O)[C@H]([C@@H](C)O)NC(=O)[C@H](CCN)NC(=O)[C@H](CCN)NC1=O` [listing 2 of 2 here]: the Activity in assay [2] came out at 17%; in assay [4], 18%.

In the case of `CC(C)C[C@@H]1NC(=O)[C@@H](Cc2ccccc2)NC(=O)[C@H](CCN)NC(=O)[C@@H](NC(=O)[C@H](CCN)NC(=O)[C@@H](N)[C@@H](C)O)CCNC(=O)[C@H]([C@@H](C)O)NC(=O)[C@H](CCN)NC(=O)[C@H](CCN)NC1=O` (stereo in doubt; form 1) [listing 1 of 2 here], the IC50 in assay [1] (Escherichia coli) amounted to 2.5 µM. This lies in the single-digit micromolar range.

In assay [1] (Escherichia coli), `CC(C)C[C@@H]1NC(=O)[C@H](Cc2ccccc2)NC(=O)[C@H](CCN)NC(=O)[C@@H](NC(=O)[C@H](CCN)NC(=O)[C@@H](N)[C@@H](C)O)CCNC(=O)[C@H]([C@@H](C)O)NC(=O)[C@H](CCN)NC(=O)[C@H](CCN)NC1=O` [listing 1 of 2 here] returned an IC50 of 8 µM. This IC50 lies about 3.2-fold higher than the previous one.

On to `CC(C)C[C@@H]1NC(=O)[C@H](Cc2ccccc2)NC(=O)[C@H](CCN)NC(=O)[C@@H](NC(=O)[C@H](CCN)NC(=O)[C@@H](N)[C@@H](C)O)CCNC(=O)[C@H]([C@@H](C)O)NC(=O)[C@H](CCN)NC(=O)[C@H](CCN)NC1=O` [listing 2 of 2 here], for which the Activity in assay [2] is on record as 5%; in assay [4], 9%.

Regarding `CC(C)C[C@@H]1NC(=O)[C@@H](Cc2ccccc2)NC(=O)[C@H](CCN)NC(=O)[C@@H](NC(=O)[C@H](CCN)NC(=O)[C@@H](N)[C@@H](C)O)CCNC(=O)[C@H]([C@@H](C)O)NC(=O)[C@H](CCN)NC(=O)[C@H](CCN)NC1=O` (stereo in doubt; form 1) [listing 2 of 2 here], the Activity in assay [2] and in assay [4] was 100% each time. The results for the MIC in assay [6], in assay [7] and in assay [8] were 8 mg/L (≈ 8.31 µM), no less than 1000 mg/L and no less than 1000 mg/L, respectively.

For `CC(C)C[C@@H]1NC(=O)[C@@H](Cc2ccccc2)NC(=O)[C@H](CCCCN)NC(=O)[C@@H](NC(=O)[C@H](CCCCN)NC(=O)[C@@H](N)[C@@H](C)O)CCNC(=O)[C@H]([C@@H](C)O)NC(=O)[C@H](CCCCN)NC(=O)[C@H](CCCCN)NC1=O`, the half-maximal inhibitory concentration (IC50) in assay [1] (Escherichia coli) came to 30 µM.

`CC(C)C[C@@H]1NC(=O)[C@@H](Cc2ccccc2)NC(=O)[C@H](CN)NC(=O)[C@@H](NC(=O)[C@H](CN)NC(=O)[C@@H](N)[C@@H](C)O)CNC(=O)[C@H]([C@@H](C)O)NC(=O)[C@H](CN)NC(=O)[C@H](CN)NC1=O` [listing 2 of 2 here]: the Activity in assay [2] was 11%; in assay [4], 5%.

Source of the values: ChEMBL document CHEMBL1133010, “Structure-function studies of polymyxin B nonapeptide: implications to sensitization of gram-negative bacteria” (J Med Chem, 2000).
